Data on 24 compounds can be found in ChEMBL document CHEMBL1932939, “Synthesis and cytotoxic evaluation of thiourea and N-bis-benzothiazole derivatives: a novel class of cytotoxic agents” (Bioorg Med Chem Lett, 2012).

pIC50: −log10 of the molar value.

Test [1] relates to U-937. Nature of the test: Cytotoxicity against human U937 cells after 48 hrs by MTT assay. The test is classed as functional, cell-based. Summed up: (§1)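 IC50 is taken as the concentration that gives a 50% drop in cell number relative to control cultures grown without inhibitor. Etoposide serves as the standard positive-control drug.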
(In general: Tetrazolium dyes change colour on reduction, which living cells bring about.)

Test [2] concerns THP-1. Nature of the test: Cytotoxicity against human THP1 cells after 48 hrs by MTT assay. The note with it: THP-1, 48 h. Type of test: functional, cell-based. The method in brief: as §1
In test [3] the test system is B16-F10. In words: Cytotoxicity against mouse B16F10 cells after 48 hrs by MTT assay. Type of test: functional, cell-based. The note with it: B16-F10, 48 h. The method in brief: as §1
The test system of test [4] is THP-1. In words: Ratio of IC50 for human U937 cells to IC50 for human THP1 cells after 48 hrs by MTT assay. The test is classed as functional.
The subject of test [5] is THP-1. In words: Ratio of IC50 for mouse B16F10 cells to IC50 for human THP1 cells after 48 hrs by MTT assay. The test is classed as functional.

Turning to `Fc1ccc2nc(NC(=S)Nc3ccccc3)sc2c1`, the pIC50 (commonly the IC50 on a negative log10 scale, so that one unit is a factor of ten) in test [1] (Homo sapiens, U-937, 48 h) was under 4.30; in test [2], 4.33; in test [3], under 4.30.
As for `CCOc1ccc2nc(Nc3nc4ccccc4s3)sc2c1`, the pIC50 was under 4.30 in test [1] (Homo sapiens, U-937, 48 h); 4.43 in test [2]; under 4.30 in test [3].
Consider `Cc1ccc2nc(NC(=S)Nc3ccccc3)sc2c1`, for which the pIC50 in test [1] (Homo sapiens, U-937, 48 h) is under 4.30; in test [2] it was under 4.30; in test [3], under 4.30.
`CCOc1ccc2nc(Nc3nc4ccc(F)cc4s3)sc2c1`: the pIC50 in test [1] (Homo sapiens, U-937, 48 h) is 4.58; in test [2], 4.41; in test [3], 4.48.
With `S=C(Nc1ccc(Cl)cc1)Nc1nc2ccccc2s1`, the pIC50 in test [1] (Homo sapiens, U-937, 48 h) was under 4.30; in test [2], 4.41; in test [3], under 4.30.
Take `Clc1cccc2sc(Nc3nc4ccccc4s3)nc12`: the pIC50 in test [1] (Homo sapiens, U-937, 48 h) was under 4.30; in test [2], under 4.30; in test [3] it was 4.53.
As to `Cc1ccc2nc(NC(=S)Nc3ccc(F)cc3)sc2c1`, the pIC50 was under 4.30 in test [1] (Homo sapiens, U-937, 48 h); 4.43 in test [2]; under 4.30 in test [3].
Take `Fc1ccc2nc(NC(=S)Nc3ccc(Cl)cc3)sc2c1`: the pIC50 in test [1] (Homo sapiens, U-937, 48 h) was 4.73; in test [2], 4.51; in test [3], 4.32.
For the compound `Fc1ccc2nc(Nc3nc4c(Cl)cccc4s3)sc2c1`, the negative logarithm of the IC50 (pIC50) in test [1] (Homo sapiens, U-937, 48 h) is under 4.30; in test [2], 4.44; in test [3] it was under 4.30.
With `Fc1ccc(NC(=S)Nc2nc3c(Cl)cccc3s2)cc1`, the pIC50 is under 4.30 in test [1] (Homo sapiens, U-937, 48 h); under 4.30 in test [2]; under 4.30 in test [3].
In the case of `CCOc1ccc2nc(NC(=S)Nc3ccccc3)sc2c1`, the pIC50 was 4.42 in test [1] (Homo sapiens, U-937, 48 h); 4.36 in test [2]; under 4.30 in test [3].
Consider `Fc1ccc(NC(=S)Nc2nc3ccc(F)cc3s2)cc1`, for which the pIC50 was 4.79 in test [1] (Homo sapiens, U-937, 48 h); 4.46 in test [2]; 4.32 in test [3].
For the compound `S=C(Nc1ccccc1)Nc1nc2c(Cl)cccc2s1`, the pIC50 was under 4.30 in test [1] (Homo sapiens, U-937, 48 h); 4.50 in test [2]; under 4.30 in test [3].
As to `Fc1ccc(NC(=S)Nc2nc3ccccc3s2)cc1`, the pIC50 was 4.49 in test [1] (Homo sapiens, U-937, 48 h); 4.57 in test [2]; under 4.30 in test [3].
With `Cc1ccc2nc(Nc3nc4ccc(F)cc4s3)sc2c1`, the pIC50 is under 4.30 in test [1] (Homo sapiens, U-937, 48 h); under 4.30 in test [2]; 4.53 in test [3].
As for `COc1cc([C@@H]2c3cc4c(cc3[C@@H](O[C@@H]3O[C@@H]5CO[C@@H](C)O[C@H]5[C@H](O)[C@H]3O)[C@H]3COC(=O)[C@H]23)OCO4)cc(OC)c1O` [ETOPOSIDE], the “Ratio IC50” value in test [4] and in test [5] was 9 in each case. This compound also had a pIC50 in test [3] of 4.73.
Consider `S=C(Nc1ccccc1)Nc1nc2ccccc2s1`, for which the pIC50 was under 4.30 in test [1] (Homo sapiens, U-937, 48 h); 4.44 in test [2]; under 4.30 in test [3].
Turning to `CCOc1ccc2nc(NC(=S)Nc3ccc(F)cc3)sc2c1`, the pIC50 in test [1] (Homo sapiens, U-937, 48 h) was 4.55; in test [2], 4.40; in test [3], under 4.30.
On the same counts, the results for `Cc1ccc2nc(Nc3nc4ccccc4s3)sc2c1` are 4.31, 4.47 and under 4.30.
As for `c1ccc2sc(Nc3nc4ccccc4s3)nc2c1`, the pIC50 in test [1] (Homo sapiens, U-937, 48 h) is 4.40; in test [2] it was 4.54; in test [3] it was under 4.30.
Take `Fc1ccc2nc(Nc3nc4ccc(F)cc4s3)sc2c1`: the pIC50 in test [1] (Homo sapiens, U-937, 48 h) is 4.56; in test [2], 4.76; in test [3], 4.32.
On the same counts, the results for `Fc1ccc2nc(Nc3nc4ccc(Cl)cc4s3)sc2c1` are under 4.30, 4.39 and 4.38.
Consider `Fc1ccc2nc(Nc3nc4ccccc4s3)sc2c1`, for which the pIC50 in test [1] (Homo sapiens, U-937, 48 h) is 4.39; in test [1] (u-937), 4.36; in test [2], under 4.30; in test [3], under 4.30.
As for `Clc1ccc2nc(Nc3nc4ccccc4s3)sc2c1`, the pIC50 in test [1] (Homo sapiens, U-937, 48 h) is under 4.30; in test [2] it was 4.34; in test [3], under 4.30.
